The results in this text go back to ChEMBL document CHEMBL1212775, “A novel class of meso-tetrakis-porphyrin derivatives exhibits potent activities against hepatitis C virus genotype 1b replicons in vitro” (Antimicrob Agents Chemother, 2010).

One data set deals with Hepatitis B virus. The data set can be described thus: Antiviral activity against Hepatitis B virus infected in human 2.2.15 cells assessed as reduction of […] after 72 hrs by southern DNA hybridization method. The data set is classed as functional, organism-based. As to conditions: HepG2 2.2.15, 72 h. (Replicon systems follow genome replication, usually without infectious particles.)

The test system of data set [1] is Human immunodeficiency virus 1. The data set can be described thus: Antiviral activity against Human immunodeficiency virus 1 3B virus infected in human MT2 cells assessed as inhibition of virus-induced cytopathic effect by colorimetry. The data set is classed as functional, organism-based. A digest of the protocol: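 MT-2 cells, 1 × 10^3 per well in triplicate, infected with HIV-1 IIIB at 0.1 TCID50/cell and cultured with compounds. Viral CPE quantified by MTT colorimetry after 5 days to estimate EC50.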
On the technique in general: Cytopathic effects are the visible damage that an infection or toxin causes in cultured cells.

The subject of another data set is MT2. The data set can be described thus: Cytotoxicity against human MT2 cells after 5 days by colorimetry. The data set is classed as cell-based. To be noted: MT2, 120 h. A digest of the protocol: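 Uninfected MT-2 cells coincubated with compounds for 5 days. Cytotoxicity by colorimetric quantitation.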
The nature of data set [2]: Cytotoxicity against human HuH7 cells by luminescence based cell viability assay. Also on record: species or system Huh-7. A digest of the protocol: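 Exponentially growing Huh-7 cells seeded at 1 × 10^4 per well and incubated with compounds for 3 days. Viability read by CellTiter-Glo luminescence, used for dark compounds that interfere with methylene blue absorbance at 595 nm. CC50 derived.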

Data set [3] relates to Hepatitis C virus. The data set can be described thus: Antiviral activity against Hepatitis C virus genotype 1b Con1 infected in human Huh-luc/neo-ET replicon cells assessed as reduction of replicon luciferase signal after 72 hrs by luciferase reporter assay in presence of 0% fetal bovine serum. The data set is classed as functional, organism-based, Hepacivirus hominis. A digest of the protocol: (§1)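 Huh-luc/neo-ET cells without G418, incubated with serially diluted compounds in medium containing 5%, 10%, 20% or 40% (vol/vol) FBS. Firefly luciferase read after 72 h. EC50 from dose-effect curves. The 0% value is a theoretical EC50 extrapolated from the plot of EC50 versus serum level. Means ± SD of three independent experiments.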

The subject of data set [4] is Hepatitis C virus. Put plainly: Antiviral activity against Hepatitis C virus genotype 1b Con1 infected in human Huh-luc/neo-ET replicon cells assessed as reduction of replicon luciferase signal after 72 hrs by luciferase reporter assay in presence of 5% fetal bovine serum. The format is functional, organism-based, Hepacivirus hominis. The method in brief:
as §1

Data set [5] concerns Hepatitis C virus. Put plainly: Antiviral activity against Hepatitis C virus genotype 1b Con1 infected in human Huh-luc/neo-ET replicon cells assessed as reduction of replicon luciferase signal after 72 hrs by luciferase reporter assay in presence of 10% fetal bovine serum. The data set is classed as functional, organism-based, Hepacivirus hominis. The method in brief:
as §1

For data set [6], the system named is Hepatitis C virus. Put plainly: Antiviral activity against Hepatitis C virus genotype 1b Con1 infected in human Huh-luc/neo-ET replicon cells assessed as reduction of replicon luciferase signal after 72 hrs by luciferase reporter assay in presence of 20% fetal bovine serum. The format is functional, organism-based, Hepacivirus hominis. A digest of the protocol: as §1

Data set [7] relates to Hepatitis C virus. Put plainly: Antiviral activity against Hepatitis C virus genotype 1b Con1 infected in human Huh-luc/neo-ET replicon cells assessed as reduction of replicon luciferase signal after 72 hrs by luciferase reporter assay in presence of 40% fetal bovine serum. The data set is classed as functional, organism-based, Hepacivirus hominis. A digest of the protocol: as §1

Data set [8] deals with Hepatitis C virus. Put plainly: Antiviral activity against Hepatitis C virus genotype 1b Con1 infected in human Huh-luc/neo-ET replicon cells assessed as inhibition of virus-induced cytopathic effect after 48 hrs by luciferase reporter assay. The data set is classed as functional, organism-based, Hepacivirus hominis. The method in brief:
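Huh-luc/neo-ET cells seeded at 1 × 10^5 per well and treated with DMSO or serially diluted compound up to 250 nM. Harvested at 24 or 48 h. Luciferase run in triplicate and RLU normalized to total protein (Bradford), expressed as percent of mock control. Three independent repeats averaged.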

For data set [9], the system named is Hepatitis C virus. Put plainly: Antiviral activity against blasticidin resistant Hepatitis C virus genotype 1b Con1 replicon infected in human HuH7 cells assessed as reduction in viral RNA level by RT-PCR. The format is functional, organism-based, Hepacivirus hominis. To be noted: Con1, Huh-7.
In data set [10] the test system is Hepatitis C virus. Put plainly: Antiviral activity against Hepatitis C virus genotype 1b Con1 infected in human Huh-luc/neo-ET replicon cells assessed as viral replicon survival dosed at 50 nM incubated for 12 days followed by compound removal and reintroduction of 250 ug/ml G418 measured after 6 days post compound withdrawal. The data set is classed as functional, Hepacivirus hominis. A digest of the protocol:
(§2)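 Huh-luc/neo-ET cells were seeded at 2 × 10^5 per well and kept without G418 for 12 days with DMSO or up to 1 μM drug. Cells were split every 3 days, with medium and drug renewed. Drug was then removed and 250 μg/ml G418 added for 12 more days, sampling at confluence. HCV 5′UTR RNA was measured by one-step qRT-PCR, normalised to β-actin and expressed relative to mock. Viability was read by CellTiter-Glo as % of mock.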

The subject of data set [11] is Hepatitis C virus. The data set can be described thus: Antiviral activity against Hepatitis C virus genotype 1b Con1 infected in human Huh-luc/neo-ET replicon cells assessed as viral replicon survival dosed at 50 nM incubated for 12 days followed by compound removal and reintroduction of 250 ug/ml G418 measured after 12 days post compound withdrawal. The data set is classed as functional, Hepacivirus hominis. The method in brief: as §2

Data set [12] has as its system Hepatitis C virus. The data set can be described thus: Antiviral activity against Hepatitis C virus genotype 1b Con1 infected in human Huh-luc/neo-ET replicon cells assessed as viral replicon survival dosed at 100 nM incubated for 12 days followed by compound removal and reintroduction of 250 ug/ml G418 measured after 12 days post compound withdrawal. The format is functional, Hepacivirus hominis. A digest of the protocol:
as §2

For data set [13], the system named is Hepatitis C virus. The data set can be described thus: Antiviral activity against Hepatitis C virus genotype 1b Con1 infected in human Huh-luc/neo-ET replicon cells assessed as inhibition of viral rebound dosed at 1 uM incubated for 12 days followed by compound removal and reintroduction of 250 ug/ml G418 measured after 9 days post compound withdrawal. The format is functional, organism-based. To be noted: Hepacivirus hominis. The method in brief:
as §2

The test system of data set [14] is Hepatitis C virus. Put plainly: Antiviral activity against Hepatitis C virus genotype 1b Con1 infected in human Huh-luc/neo-ET replicon cells assessed as inhibition of viral rebound dosed at 300 nM incubated for 12 days followed by compound removal and reintroduction of 250 ug/ml G418 measured after 9 days post compound withdrawal. The format is functional, organism-based. As to conditions: Hepacivirus hominis. A digest of the protocol: as §2

Data set [15] relates to Hepatitis C virus. Put plainly: Antiviral activity against Hepatitis C virus genotype 1b Con1 infected in human Huh-luc/neo-ET replicon cells assessed as viral replicon survival dosed at 300 nM incubated for 9 days followed by compound removal and reintroduction of 250 ug/ml G418 measured after 15 days post compound withdrawal. The data set is classed as functional, Hepacivirus hominis. The method in brief: (§3)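 In a separate run, Huh-luc/neo-ET replicon cells were treated for 9 days without G418. Drug was then withdrawn and cells were kept for a 15-day rebound period under G418 selection. Surviving cells were scored as the fraction of the population that outlasted selection.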

Data set [16] has as its system Hepatitis C virus. Put plainly: Antiviral activity against Hepatitis C virus genotype 1b Con1 infected in human Huh-luc/neo-ET replicon cells assessed as inhibition of viral rebound dosed at 300 nM incubated for 9 days followed by compound removal and reintroduction of 250 ug/ml G418 measured after 15 days post compound withdrawal. As to conditions: Hepacivirus hominis. The format is functional, organism-based. The method in brief:
as §3

For data set [17], the system named is Hepatitis C virus. Put plainly: Antiviral activity against Hepatitis C virus genotype 1b Con1 infected in human Huh-luc/neo-ET replicon cells assessed as inhibition of viral rebound dosed at 1 uM incubated for 9 days followed by compound removal and reintroduction of 250 ug/ml G418 measured after 15 days post compound withdrawal. The format is functional, organism-based. To be noted: Hepacivirus hominis. The method in brief:
as §3

Data set [18] is described as follows: Cytotoxicity against human Huh-7 cells by luminescence based cell viability assay.
Data set [19] concerns Hepatitis C virus. The data set can be described thus: Antiviral activity against Hepatitis C virus genotype 1b Con1 infected in human Huh-luc/neo-ET replicon cells assessed as inhibition of viral RNA level dosed at >300 nM incubated for 12 days measured after 12 days of exposure relative to untreated control.

The source made the active and inactive calls. The rule behind the calls is not given here. Some results are limits rather than exact numbers.

In general, EC50 refers to the concentration that produces a half-maximal response. As usually defined, the CC50 is the concentration at which the toxic effect on the cells reaches its halfway point. Regarding `O=C(O)c1cc(C(=O)O)cc(-c2ccc(-c3c4nc(c(-c5ccc(-c6cc(C(=O)O)cc(C(=O)O)c6)cc5)c5ccc([nH]5)c(-c5ccc(-c6cc(C(=O)O)cc(C(=O)O)c6)cc5)c5ccc([nH]5)c(-c5ccc(-c6cc(C(=O)O)cc(C(=O)O)c6)cc5)c5nc3C=C5)C=C4)cc2)c1`, the EC50 with Hepatitis B virus is over 20000 nM; in data set [1] it was 3670 nM; in the data set on Hepatitis C virus [3] it was 6.5 nM; in the data set on Hepatitis C virus [4], 13 nM; in the data set on Hepatitis C virus [5], 24 nM; with Hepatitis C virus [6], 39 nM. In addition, the concentration giving a half-maximal response (EC50) turned out to be 69 nM in the data set with Hepatitis C virus [7], 19.2 nM with Hepatitis C virus [8] and 14 nM in the data set with Hepatitis C virus [9]. For the same compound, the CC50 is 18000 nM in the data set on MT2, over 50000 nM in data set [2] and over 50000 nM in data set [18]. Besides, the inhibition entry in the data set with Hepatitis C virus [8] (Hepacivirus hominis) was “Dose-dependent effect”. The Survival in the data set on Hepatitis C virus [10] was 8.5%; in the data set on Hepatitis C virus [11], 13.1%; in the data set on Hepatitis C virus [12], 0.007%; in the data set with Hepatitis C virus [15], 0.4%. Also, the inhibition result in the data set with Hepatitis C virus [13], in the data set with Hepatitis C virus [14], with Hepatitis C virus [16] and with Hepatitis C virus [17] was “Active” throughout. For the same compound, the “fold change (FC)” value with Hepatitis C virus [19] is 4.5.
